According to ChEMBL document CHEMBL1800061 (J Med Chem, 2010):
Converted amounts (≈) assume the structure as drawn. The source made the active and inactive calls. The rule behind the calls is not given here.

Key:
[1] = biological target: Cyclin-dependent kinase 1 (Homo sapiens) (UniProt P06493); test: Inhibition of CDK1-mediated phosphorylation of RB protein in human HCT116 cells after 4 hrs by immunoblotting analysis; assay type: cell-based; settings: HCT-116
How it was run: (§1)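 HCT116 colon cancer cells were kept in DMEM with 10% FCS. Cells (8×10^5) were plated, dosed 24 h later, and exposed for 4 or 24 h. Whole-cell lysates were made in RIPA buffer with phosphatase and protease inhibitor cocktails and normalised by BCA protein assay. They were immunoblotted for phospho-sites, total proteins and cyclins.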

[2] = biological target: Serine/threonine-protein kinase PLK1 (Homo sapiens) (UniProt P53350); test: Inhibition of PLK1 assessed as residual enzyme activity at 10 uM
COLO 205 = test: Antiproliferative activity against human COLO205 cells after 72 hrs by sulforhodamine B assay; assay type: functional; settings: COLO 205, 72 h
How it was run: (§2)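 Cell lines were grown in DMEM with 10% FCS and treated with increasing concentrations for 72 h. Growth was read by sulforhodamine B staining and GI50 was derived. Values are means of at least three replicates with SD.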

[3] = biological target: Casein kinase I isoform alpha (Homo sapiens, UniProt P48729); test: Inhibition of CK1 assessed as residual enzyme activity at 10 uM
[4] = biological target: Mitogen-activated protein kinase 1 (Homo sapiens, UniProt P28482); test: Inhibition of ERK2 assessed as residual enzyme activity at 10 uM
HCT-116 [5] = test: Antiproliferative activity against human HCT116 cells after 72 hrs by sulforhodamine B assay; assay type: functional; settings: HCT-116, 72 h; how it was run: as §2
[6] = biological target: Mitogen-activated protein kinase 8 (Homo sapiens) (UniProt P45983); test: Inhibition of JNK1 assessed as residual enzyme activity at 10 uM
[7] = biological target: Serine/threonine-protein kinase 3 (Homo sapiens) (UniProt Q13188); test: Inhibition of MST2 assessed as residual enzyme activity at 10 uM
[8] = biological target: Insulin receptor (Homo sapiens) (UniProt P06213); test: Inhibition of Histidine tagged-IR assessed as residual enzyme activity at 10 uM
HCT-116 [9] = test: Antitumor activity against human HCT116 cells xenografted in nude BALB/c mouse assessed as decrease in tumor volume at 25 mg/kg/day, po measured after 14 days relative to control on day 1; assay type: functional; design: scale not given: the % may be the effect or the level left
[10] = Aqueous solubility of the compound in PBS as pH 7.4; assay type: physicochemical
MCF7 [11] = test: Cell cycle arrest in human MCF7 cells assessed as reduction in cells at G1 phase at 1 to 10 umol/L after 24 hrs by propidium iodide staining based flow cytometric analysis; assay type: functional
[12] = Plasma protein binding in human at 10 uM; assay type: ADME, cell-free; settings: read-out: PPB (converted)
How it was run: (§3)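 Plasma protein binding in human and mouse plasma, test concentration 10 μM. Reported as percent bound, mean (range).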

[13] = Plasma protein binding in mouse at 10 uM; assay type: ADME, cell-free; settings: read-out: PPB (converted); how it was run: as §3
[14] = biological target: Mitogen-activated protein kinase 15 (Homo sapiens) (UniProt Q8TD08); test: Inhibition of ERK8 assessed as residual enzyme activity at 10 uM
HCT-116 [15] = test: Induction of apoptosis in human HCT116 cells assessed as increase in sub-G1 population at 1 to 10 umol/L after 24 hrs by […] staining based flow cytometric analysis; assay type: functional, cell-based
HCT-116 [16] = test: Antitumor activity against human HCT116 cells xenografted in po dosed nude BALB/c mouse assessed as decrease in tumor volume measured after 14 days relative to control on day 1; assay type: functional, organism-based
MDA-MB-231 = test: Antiproliferative activity against human MDA-MB-231 cells after 72 hrs by sulforhodamine B assay; assay type: functional; settings: MDA-MB-231, 72 h; how it was run: as §2
[17] = biological target: Dual specificity tyrosine-phosphorylation-regulated kinase 2 (Homo sapiens) (UniProt Q92630); test: Inhibition of DYRK2 assessed as residual enzyme activity at 10 uM
[18] = biological target: G1/S-specific cyclin-D1 (Homo sapiens) (UniProt P24385); test: Inhibition of cyclin D1 in human HCT116 cells assessed as decrease in protein level at 1 umol/L after 24 hrs by immunoblotting analysis; assay type: cell-based; settings: HCT-116; how it was run: as §1
[19] = biological target: 5'-AMP-activated protein kinase subunit beta-1 (Homo sapiens) (UniProt Q9Y478); test: Inhibition of AMPK assessed as residual enzyme activity at 10 uM
[20] = Clearance in mouse at 10 mg/kg, iv; assay type: ADME, organism-based; design: dose 10 mg/kg, route intravenous; settings: in vivo
How it was run: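 Mice given 10 mg/kg by the ip, iv or oral route. Plasma levels were measured at 8 time points, with 3 animals per route for po and iv. Parameters came from a noncompartmental model. AUCINF was extrapolated to infinity, and bioavailability was calculated from AUCINF. The terminal slope used 3 points.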

MCF7 [21] = test: Cell cycle arrest in human MCF7 cells assessed as concomitant increase in cells at S phase at 1 to 10 umol/L after 24 hrs by propidium iodide staining based flow cytometric analysis; assay type: functional
[22] = biological target: MAP kinase-activated protein kinase 5 (Homo sapiens) (UniProt Q8IW41); test: Inhibition of PRAK assessed as residual enzyme activity at 10 uM
Mus musculus [23] = test: Inhibition of cyclin-dependent kinase substrate […] phosphorylation in nude BALB/c mouse PBMC at 75 to 100 mg/kg, po measured after 24 hrs by immunostaining and flow cytometric analysis; assay type: organism-based; design: dose 75-100 mg/kg, route oral; settings: in vivo
How it was run: (§4)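 Female nu/nu-BALB/c athymic nude mice (7 weeks old) given a single oral gavage dose in 28% PEG300/5% dimethylacetamide/10% HPB cyclodextrin in water. PBMC were isolated from cardiac blood after red-cell lysis, then fixed, permeabilized and stained with primary antibodies (1:100, 1 h, RT) and an Alexa Fluor 488 secondary (1:200, 1 h). Read-out was flow cytometry; n=4 (n=3 at 100 mg/kg).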

A549 = test: Antiproliferative activity against human A549 cells after 72 hrs by sulforhodamine B assay; assay type: functional; settings: A549, 72 h; how it was run: as §2
SK-OV-3 = test: Antiproliferative activity against human SKOV3 cells after 72 hrs by sulforhodamine B assay; assay type: functional; settings: SK-OV-3, 72 h; how it was run: as §2
Mus musculus [24] = test: Inhibition of cyclin-dependent kinase substrate […] phosphorylation in nude BALB/c mouse PBMC at 50 mg/kg, po measured after 6 hrs by immunostaining and flow cytometric analysis; assay type: functional, organism-based; design: dose 50 mg/kg; how it was run: as §4
[25] = biological target: MAP/microtubule affinity-regulating kinase 3 (Homo sapiens) (UniProt P27448); test: Inhibition of MARK3 assessed as residual enzyme activity at 10 uM
[26] = biological target: Serine/threonine-protein kinase Sgk1 (Homo sapiens) (UniProt O00141); test: Inhibition of SGK1 assessed as residual enzyme activity at 10 uM
[27] = biological target: Serine/threonine-protein kinase pim-1 (Homo sapiens) (UniProt P11309); test: Inhibition of PIM1 assessed as residual enzyme activity at 10 uM
[28] = biological target: Inhibitor of nuclear factor kappa-B kinase subunit epsilon (Homo sapiens) (UniProt Q14164); test: Inhibition of IKKepsilon assessed as residual enzyme activity at 10 uM
Mus musculus [29] = test: Inhibition of cyclin-dependent kinase substrate […] phosphorylation at Ser5 in nude BALB/c mouse PBMC at 25 mg/kg, po measured after 6 hrs by immunostaining and flow cytometric analysis; assay type: functional; how it was run: as §4
[30] = biological target: Maternal embryonic leucine zipper kinase (Homo sapiens) (UniProt Q14680); test: Inhibition of MELK assessed as residual enzyme activity at 10 uM

Sequence of Serine/threonine-protein kinase pim-1 (Homo sapiens) (P11309 whole entry, looked up): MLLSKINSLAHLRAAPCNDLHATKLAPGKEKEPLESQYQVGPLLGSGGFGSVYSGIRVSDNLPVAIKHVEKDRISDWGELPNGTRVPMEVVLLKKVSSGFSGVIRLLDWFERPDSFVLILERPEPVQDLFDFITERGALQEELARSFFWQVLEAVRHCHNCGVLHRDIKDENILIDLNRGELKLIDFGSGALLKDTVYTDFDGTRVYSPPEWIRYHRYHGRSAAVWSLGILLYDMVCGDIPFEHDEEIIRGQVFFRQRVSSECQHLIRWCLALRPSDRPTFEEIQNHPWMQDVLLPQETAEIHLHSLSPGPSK
Sequence of Serine/threonine-protein kinase 3 (Homo sapiens) (Q13188 whole entry): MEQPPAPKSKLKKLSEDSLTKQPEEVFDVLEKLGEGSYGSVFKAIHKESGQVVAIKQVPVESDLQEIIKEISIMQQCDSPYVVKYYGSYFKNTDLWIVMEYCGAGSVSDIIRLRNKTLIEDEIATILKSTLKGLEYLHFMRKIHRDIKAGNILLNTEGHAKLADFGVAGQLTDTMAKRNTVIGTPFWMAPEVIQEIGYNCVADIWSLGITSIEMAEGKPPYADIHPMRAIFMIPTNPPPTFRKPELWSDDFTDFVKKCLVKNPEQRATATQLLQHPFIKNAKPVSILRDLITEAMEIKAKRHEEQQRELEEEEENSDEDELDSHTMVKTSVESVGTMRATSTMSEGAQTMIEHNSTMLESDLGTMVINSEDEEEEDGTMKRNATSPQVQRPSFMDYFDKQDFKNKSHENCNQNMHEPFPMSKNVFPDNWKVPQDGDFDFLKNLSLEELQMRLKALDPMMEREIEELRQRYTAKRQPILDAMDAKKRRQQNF
Sequence of Dual specificity tyrosine-phosphorylation-regulated kinase 2 (Homo sapiens) (Q92630 whole entry): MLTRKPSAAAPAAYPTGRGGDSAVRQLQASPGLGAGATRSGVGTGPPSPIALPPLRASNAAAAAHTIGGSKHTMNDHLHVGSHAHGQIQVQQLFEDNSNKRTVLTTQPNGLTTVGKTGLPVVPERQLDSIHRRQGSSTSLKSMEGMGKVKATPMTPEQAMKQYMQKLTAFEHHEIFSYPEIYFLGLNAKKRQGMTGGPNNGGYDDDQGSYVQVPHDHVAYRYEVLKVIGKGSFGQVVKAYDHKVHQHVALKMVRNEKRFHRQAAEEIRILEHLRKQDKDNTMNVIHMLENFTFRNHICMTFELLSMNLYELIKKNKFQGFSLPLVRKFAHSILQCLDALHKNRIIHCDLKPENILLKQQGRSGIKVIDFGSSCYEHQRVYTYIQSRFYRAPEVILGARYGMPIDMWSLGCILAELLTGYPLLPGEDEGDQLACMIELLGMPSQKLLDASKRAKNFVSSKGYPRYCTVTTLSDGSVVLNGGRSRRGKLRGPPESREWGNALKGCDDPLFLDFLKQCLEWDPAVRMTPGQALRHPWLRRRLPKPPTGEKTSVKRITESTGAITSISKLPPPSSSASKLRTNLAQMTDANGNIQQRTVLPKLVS
Sequence of MAP kinase-activated protein kinase 5 (Homo sapiens) (Q8IW41 whole entry): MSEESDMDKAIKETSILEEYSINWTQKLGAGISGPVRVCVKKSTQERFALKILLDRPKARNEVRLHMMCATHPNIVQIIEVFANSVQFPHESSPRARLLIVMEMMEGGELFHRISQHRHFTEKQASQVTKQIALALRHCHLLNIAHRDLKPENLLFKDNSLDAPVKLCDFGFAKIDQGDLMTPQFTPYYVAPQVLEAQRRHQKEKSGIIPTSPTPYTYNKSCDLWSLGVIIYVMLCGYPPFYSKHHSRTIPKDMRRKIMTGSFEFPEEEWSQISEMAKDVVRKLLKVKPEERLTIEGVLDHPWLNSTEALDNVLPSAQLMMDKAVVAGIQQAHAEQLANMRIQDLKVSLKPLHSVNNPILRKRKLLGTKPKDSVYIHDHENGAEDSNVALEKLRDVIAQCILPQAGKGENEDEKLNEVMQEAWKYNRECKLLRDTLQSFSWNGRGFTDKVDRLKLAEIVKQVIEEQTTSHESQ
Sequence of Insulin receptor (Homo sapiens) (P06213 28-758 limits assumed): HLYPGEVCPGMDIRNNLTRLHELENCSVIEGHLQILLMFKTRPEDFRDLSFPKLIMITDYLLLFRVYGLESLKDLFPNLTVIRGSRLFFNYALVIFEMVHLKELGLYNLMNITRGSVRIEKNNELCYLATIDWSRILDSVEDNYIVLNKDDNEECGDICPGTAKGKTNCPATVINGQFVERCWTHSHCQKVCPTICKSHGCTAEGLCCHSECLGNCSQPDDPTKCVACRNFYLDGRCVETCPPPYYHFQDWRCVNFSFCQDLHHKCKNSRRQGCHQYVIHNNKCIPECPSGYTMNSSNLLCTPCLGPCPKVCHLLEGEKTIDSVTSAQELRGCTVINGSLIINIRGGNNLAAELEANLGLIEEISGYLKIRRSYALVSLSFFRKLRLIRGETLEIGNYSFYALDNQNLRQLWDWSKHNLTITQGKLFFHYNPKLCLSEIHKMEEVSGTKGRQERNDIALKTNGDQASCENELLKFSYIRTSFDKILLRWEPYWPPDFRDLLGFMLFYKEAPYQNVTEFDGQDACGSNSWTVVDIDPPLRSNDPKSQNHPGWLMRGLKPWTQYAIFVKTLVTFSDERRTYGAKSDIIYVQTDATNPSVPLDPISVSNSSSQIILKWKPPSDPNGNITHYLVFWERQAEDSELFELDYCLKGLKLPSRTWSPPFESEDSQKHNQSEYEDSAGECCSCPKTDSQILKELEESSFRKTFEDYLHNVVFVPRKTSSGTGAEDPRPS
Sequence of Insulin receptor (Homo sapiens) (P06213 763-1382 limits assumed): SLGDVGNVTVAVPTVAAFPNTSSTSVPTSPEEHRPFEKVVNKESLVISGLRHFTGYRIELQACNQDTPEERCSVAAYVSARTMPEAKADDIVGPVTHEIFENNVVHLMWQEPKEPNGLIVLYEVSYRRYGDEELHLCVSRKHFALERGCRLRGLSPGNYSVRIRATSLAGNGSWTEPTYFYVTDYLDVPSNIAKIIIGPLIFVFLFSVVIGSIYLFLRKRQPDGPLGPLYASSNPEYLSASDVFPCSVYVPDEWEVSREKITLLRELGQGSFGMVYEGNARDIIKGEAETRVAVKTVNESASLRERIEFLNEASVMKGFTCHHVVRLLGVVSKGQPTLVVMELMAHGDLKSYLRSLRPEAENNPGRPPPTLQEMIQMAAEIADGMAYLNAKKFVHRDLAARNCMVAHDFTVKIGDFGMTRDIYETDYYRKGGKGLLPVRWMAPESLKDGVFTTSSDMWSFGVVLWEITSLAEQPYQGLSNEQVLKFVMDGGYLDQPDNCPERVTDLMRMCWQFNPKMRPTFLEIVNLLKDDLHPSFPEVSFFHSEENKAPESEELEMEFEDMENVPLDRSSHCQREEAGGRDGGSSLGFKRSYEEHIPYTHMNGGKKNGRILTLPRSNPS
Sequence of Mitogen-activated protein kinase 8 (Homo sapiens) (P45983 whole entry): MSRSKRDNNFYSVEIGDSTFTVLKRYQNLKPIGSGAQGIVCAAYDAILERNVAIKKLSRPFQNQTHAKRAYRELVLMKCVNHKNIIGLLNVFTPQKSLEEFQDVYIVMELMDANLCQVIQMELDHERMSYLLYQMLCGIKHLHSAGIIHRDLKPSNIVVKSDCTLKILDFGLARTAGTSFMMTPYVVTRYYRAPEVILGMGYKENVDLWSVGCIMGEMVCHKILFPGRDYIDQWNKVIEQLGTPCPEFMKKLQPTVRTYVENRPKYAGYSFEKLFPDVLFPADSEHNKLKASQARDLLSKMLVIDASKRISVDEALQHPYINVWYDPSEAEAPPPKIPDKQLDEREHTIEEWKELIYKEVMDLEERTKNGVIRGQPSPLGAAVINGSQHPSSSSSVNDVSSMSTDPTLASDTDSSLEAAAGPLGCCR
Sequence of Serine/threonine-protein kinase PLK1 (Homo sapiens) (P53350 whole entry): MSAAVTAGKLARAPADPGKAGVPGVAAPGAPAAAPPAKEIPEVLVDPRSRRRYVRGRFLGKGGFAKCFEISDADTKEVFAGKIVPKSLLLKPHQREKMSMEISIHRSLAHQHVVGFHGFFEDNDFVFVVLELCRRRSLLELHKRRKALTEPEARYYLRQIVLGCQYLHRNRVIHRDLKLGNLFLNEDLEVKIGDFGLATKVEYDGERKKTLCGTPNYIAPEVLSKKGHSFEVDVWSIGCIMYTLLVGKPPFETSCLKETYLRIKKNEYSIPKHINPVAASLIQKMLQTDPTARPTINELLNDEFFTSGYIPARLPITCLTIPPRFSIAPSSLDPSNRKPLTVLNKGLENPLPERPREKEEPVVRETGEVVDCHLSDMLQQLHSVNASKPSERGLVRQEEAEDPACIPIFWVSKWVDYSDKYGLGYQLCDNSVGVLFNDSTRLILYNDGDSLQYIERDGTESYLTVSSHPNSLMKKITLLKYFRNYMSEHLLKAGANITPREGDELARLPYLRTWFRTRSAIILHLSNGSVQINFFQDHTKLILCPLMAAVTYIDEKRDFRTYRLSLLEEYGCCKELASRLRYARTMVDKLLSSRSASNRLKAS
Sequence of Inhibitor of nuclear factor kappa-B kinase subunit epsilon (Homo sapiens) (Q14164 whole entry): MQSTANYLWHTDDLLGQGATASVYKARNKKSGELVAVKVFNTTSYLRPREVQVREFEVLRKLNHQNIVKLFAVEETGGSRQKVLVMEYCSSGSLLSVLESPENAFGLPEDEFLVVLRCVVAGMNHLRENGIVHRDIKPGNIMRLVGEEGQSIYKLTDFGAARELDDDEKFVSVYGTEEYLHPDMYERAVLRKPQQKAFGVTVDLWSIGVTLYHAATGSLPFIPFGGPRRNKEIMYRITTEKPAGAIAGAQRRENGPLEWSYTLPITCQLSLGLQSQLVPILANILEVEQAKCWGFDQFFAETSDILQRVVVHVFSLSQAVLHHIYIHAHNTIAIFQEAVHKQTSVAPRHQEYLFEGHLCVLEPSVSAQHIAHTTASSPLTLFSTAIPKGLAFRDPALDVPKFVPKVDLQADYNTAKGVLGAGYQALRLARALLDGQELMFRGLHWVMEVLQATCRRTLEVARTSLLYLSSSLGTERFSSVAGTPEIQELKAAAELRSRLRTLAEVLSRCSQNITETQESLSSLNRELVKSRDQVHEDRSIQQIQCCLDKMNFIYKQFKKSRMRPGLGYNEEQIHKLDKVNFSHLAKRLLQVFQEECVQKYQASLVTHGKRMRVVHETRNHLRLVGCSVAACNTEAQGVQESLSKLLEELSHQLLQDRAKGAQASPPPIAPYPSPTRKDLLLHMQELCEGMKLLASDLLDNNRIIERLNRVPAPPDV

What does the source list for `CC(C)c1cnn2c(NCc3ccccc3)cc(N[C@@H](CO)[C@H](O)CO)nc12`?
inhibition [1]: inactive; Activity [2]: 68%; GI50 (COLO 205): 120 nM; Activity [3]: 19%; Activity [4]: 26%; GI50 (HCT-116 [5]): 100 nM; Activity [6]: 93%; Activity [7]: 86%; Activity [8]: 70%; Activity (HCT-116 [9]): 50%; solubility [10]: 54 µM (≈ 20.8 µg/mL); Activity (MCF7 [11]): Active; fraction unbound at 10 µM [12]: 0.057; fraction unbound at 10 µM [13]: 0.117; Activity [14]: 26%; Activity (HCT-116 [15]): Active; Activity (HCT-116 [16]): Dose-dependent effect; GI50 (MDA-MB-231): 300 nM; Activity [17]: 75%; inhibition [18]: Active; Activity [19]: 88%; clearance [20]: 5 mL/min/kg; Activity (MCF7 [21]): Active; Activity [22]: 97%; inhibition (INH) (Mus musculus [23]): Not Active; GI50 (A549): 200 nM; GI50 (SK-OV-3): 300 nM; inhibition (Mus musculus [24]): inactive; Activity [25]: 82%; Activity [26]: 92%; Activity [27]: 103%; Activity [28]: 94%; inhibition in vivo at 25 mg/kg (Mus musculus [29]): 25%; Activity [30]: 88%
